Test results: ChEMBL document CHEMBL3994605, “Synthesis and biological evaluation of curcumin inspired indole analogues as tubulin polymerization inhibitors” (Eur J Med Chem, 2017)
The source made the active and inactive calls. The calls are words filed in the database; no cut-off is given here.

How the values were obtained:
HeLa = assay: Antiproliferative activity against human HeLa cells after 48 hrs by MTT assay; format: functional, cell-based
Summary of the method: (§1)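 MTT read-out. Cells were seeded at 5 × 10^3 per well in DMEM or RPMI with 10% FBS and grown 24 h at 37 °C in CO2. Compound dilutions in medium, with vehicle control, were then added for 48 h. MTT (0.5 mg/mL in medium) was given for 4 h, formazan was dissolved in DMSO, and A570 was read. IC50 was taken from concentration–response curves as mean ± SD of three experiments run in triplicate.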

PC-3 [1] = assay: Potency index, ratio of curcumin IC50 to compound IC50 for human PC3 cells; format: functional
A549 = assay: Antiproliferative activity against human A549 cells after 48 hrs by MTT assay; format: functional, cell-based; conditions: A549, 48 h; summary of the method: as §1
DU-145 [2] = assay: Antiproliferative activity against human DU145 cells after 48 hrs by MTT assay; format: functional, cell-based; conditions: DU-145, 48 h; summary of the method: as §1
4T1 = assay: Antiproliferative activity against mouse 4T1 cells after 48 hrs by MTT assay; format: functional, cell-based; conditions: 4T1, 48 h; summary of the method: as §1
PC-3 [3] = assay: Cell cycle arrest in human PC3 cells assessed as accumulation at G2/M phase at 10 uM after 24 hrs by propidium iodide staining based flow cytometry (reference value: 12.2 to 24.74%); format: functional
Summary of the method: (§2)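 PC-3 cells were seeded at 1 × 10^5 cells/mL, attached 24 h, then treated 24 h. Cells were fixed overnight in 70% ethanol in PBS. Staining used propidium iodide ([…]) with RNase A ([…]) and 0.1% Triton X-100 for 30 min at 37 °C in the dark. About 10,000 events per sample were acquired by flow cytometry.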

PC-3 [4] = assay: Cell cycle arrest in human PC3 cells assessed as accumulation at S phase at 2.5 uM after 24 hrs by propidium iodide staining based flow cytometry (reference value: 3.3 to 5.58%); format: functional; summary of the method: as §2
RWPE-1 = assay: Antiproliferative activity against human RWPE1 cells after 48 hrs by MTT assay; format: cell-based; conditions: RWPE-1, 48 h; summary of the method: as §1
PC-3 [5] = assay: Cell cycle arrest in human PC3 cells assessed as accumulation at subG1 phase at 5 uM after 24 hrs by propidium iodide staining based flow cytometry (reference value: 4.29 to 7.23%); format: functional; summary of the method: as §2
PC-3 [6] = assay: Induction of apoptosis in human PC3 cells assessed as horse shoe shaped nuclei at 2.5 to 5 uM after 48 hrs by acridine orange/ethidium bromide staining based fluorescence microscopic method; format: functional, cell-based
Summary of the method: (§3)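 PC-3 cells were plated at 25,000 per well, grown 24 h, then exposed 48 h. Cells were PBS-washed, stained with acridine orange and ethidium bromide ([…]), and imaged immediately by fluorescence microscopy (ex 488, em 550 nm) at 200×.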

PC-3 [7] = assay: Induction of apoptosis in human PC3 cells assessed as chromatin condensation at 2.5 to 5 uM after 48 hrs by DAPI staining based fluorescence microscopic method; format: functional, cell-based
Summary of the method: (§4)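 PC-3 cells were seeded at 25,000 per well and adhered overnight, then exposed 48 h. Cells were fixed in 4% neutral buffered formalin for 20 min and permeabilized with 0.2% Triton X for 5 min. DAPI (1 mg/mL) staining ran 10 min at room temperature, followed by fluorescence microscopy (ex 350, em 460 nm) at 200×.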

MDA-MB-231 [8] = assay: Antiproliferative activity against human MDA-MB-231 cells after 48 hrs by MTT assay; format: functional, cell-based; conditions: MDA-MB-231, 48 h; summary of the method: as §1
PC-3 [9] = assay: Cell cycle arrest in human PC3 cells assessed as accumulation at G0/G1 phase at 2.5 uM after 24 hrs by propidium iodide staining based flow cytometry (reference value: 65.04 to 76.95%); format: functional; summary of the method: as §2
MDA-MB-231 [10] = assay: Potency index, ratio of curcumin IC50 to compound IC50 for human MDA-MB-231 cells; format: functional
PC-3 [11] = assay: Induction of apoptosis in human PC3 cells assessed as destructive fragmentation of nuclei at 2.5 to 5 uM after 48 hrs by acridine orange/ethidium bromide staining based fluorescence microscopic method; format: functional, cell-based; summary of the method: as §3
Sus scrofa = species on record: Sus scrofa; assay: Inhibition of porcine brain tubulin polymerization assessed as reduction in incorporation of fluorescent reporter at 10 uM by fluorescence based assay relative to control
Summary of the method: (§5)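 Cell-free mix contained porcine brain tubulin (2 mg/mL) in 80 mM PIPES pH 6.9 with 2.0 mM MgCl2, 0.5 mM EGTA, 1.0 mM GTP and glycerol, with or without compound. Polymerization was tracked as a time-dependent fluorescence rise from reporter incorporation (ex 360, em 440 nm), with nocodazole as positive control. Inhibition was scored versus the untreated control. For IC50, the concentration giving 50% inhibition of assembly was used.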

PC-3 [12] = assay: Cell cycle arrest in human PC3 cells assessed as accumulation at G2/M phase at 5 uM after 24 hrs by propidium iodide staining based flow cytometry (reference value: 12.2 to 24.74%); format: functional; summary of the method: as §2
PC-3 [13] = assay: Induction of apoptosis in human PC3 cells assessed as cell membrane blebbing at 2.5 to 5 uM after 48 hrs by acridine orange/ethidium bromide staining based fluorescence microscopic method; format: functional; summary of the method: as §3
BT-549 [14] = assay: Potency index, ratio of curcumin IC50 to compound IC50 for human BT549 cells; format: functional
PC-3 [15] = assay: Cell cycle arrest in human PC3 cells assessed as accumulation at S phase at 10 uM after 24 hrs by propidium iodide staining based flow cytometry (reference value: 3.3 to 5.58%); format: functional; summary of the method: as §2
PC-3 [16] = assay: Induction of apoptosis in human PC3 cells assessed as horse shoe shaped nuclei at 2.5 to 5 uM after 48 hrs by DAPI staining based fluorescence microscopic method; format: functional, cell-based; summary of the method: as §4
PC-3 [17] = assay: Cell cycle arrest in human PC3 cells assessed as accumulation at subG1 phase at 2.5 uM after 24 hrs by propidium iodide staining based flow cytometry (reference value: 4.29 to 7.23%); format: functional; summary of the method: as §2
PC-3 [18] = assay: Cell cycle arrest in human PC3 cells assessed as accumulation at S phase at 5 uM after 24 hrs by propidium iodide staining based flow cytometry (reference value: 3.3 to 5.58%); format: functional; summary of the method: as §2
PC-3 [19] = assay: Induction of apoptosis in human PC3 cells assessed as pyknotic nuclei at 2.5 to 5 uM after 48 hrs by DAPI staining based fluorescence microscopic method; format: functional, cell-based; summary of the method: as §4
PC-3 [20] = assay: Induction of mitochondrial membrane potential loss in human PC3 cells assessed as ratio of green to red fluorescence at 5 uM after 24 hrs by JC1 staining based spectrofluorometric method (reference value: 0.103); format: functional
DU-145 [21] = assay: Potency index, ratio of curcumin IC50 to compound IC50 for human DU145 cells; format: functional
BT-549 [22] = assay: Antiproliferative activity against human BT549 cells after 48 hrs by MTT assay; format: functional, cell-based; conditions: BT-549, 48 h; summary of the method: as §1
PC-3 [23] = assay: Antiproliferative activity against human PC3 cells after 48 hrs by MTT assay; format: functional, cell-based; conditions: PC-3, 48 h; summary of the method: as §1
PC-3 [24] = assay: Cell cycle arrest in human PC3 cells assessed as accumulation at G0/G1 phase at 5 uM after 24 hrs by propidium iodide staining based flow cytometry (reference value: 65.04 to 76.95%); format: functional; summary of the method: as §2
PC-3 [25] = assay: Cell cycle arrest in human PC3 cells assessed as accumulation at G2/M phase at 2.5 uM after 24 hrs by propidium iodide staining based flow cytometry (reference value: 12.2 to 24.74%); format: functional; summary of the method: as §2
PC-3 [26] = assay: Induction of apoptosis in human PC3 cells assessed as nuclear shrinkage at 2.5 to 5 uM after 48 hrs by DAPI staining based fluorescence microscopic method; format: functional, cell-based; summary of the method: as §4
HGC-27 = assay: Antiproliferative activity against human HGC27 cells after 48 hrs by MTT assay; format: functional, cell-based; conditions: HGC-27, 48 h; summary of the method: as §1
PC-3 [27] = assay: Induction of apoptosis in human PC3 cells assessed as nuclear fragmentation at 2.5 to 5 uM after 48 hrs by DAPI staining based fluorescence microscopic method; format: functional, cell-based; summary of the method: as §4
[28] = Inhibition of porcine brain tubulin polymerization assessed as reduction in incorporation of fluorescent reporter by fluorescence based assay; parameters: species or system Sus scrofa; summary of the method: as §5
PC-3 [29] = assay: Cell cycle arrest in human PC3 cells assessed as accumulation at G0/G1 phase at 10 uM after 24 hrs by propidium iodide staining based flow cytometry (reference value: 65.04 to 76.95%); format: functional; summary of the method: as §2
PC-3 [30] = assay: Cell cycle arrest in human PC3 cells assessed as accumulation at subG1 phase at 10 uM after 24 hrs by propidium iodide staining based flow cytometry (reference value: 4.29 to 7.23%); format: functional; summary of the method: as §2
PC-3 [31] = assay: Induction of apoptosis in human PC3 cells assessed as chromatin condensation at 2.5 to 5 uM after 48 hrs by acridine orange/ethidium bromide staining based fluorescence microscopic method; format: functional, cell-based; summary of the method: as §3

SMILES | IC50 (HeLa) | Ratio IC50 (PC-3 [1]) | IC50 (A549) | IC50 (DU-145 [2]) | IC50 (4T1) | Activity (PC-3 [4]) | IC50 (RWPE-1) | Activity (PC-3 [5]) | Activity (PC-3 [6]) | Activity (PC-3 [7]) | IC50 (MDA-MB-231 [8]) | Activity (PC-3 [9]) | Ratio IC50 (MDA-MB-231 [10]) | Activity (PC-3 [11]) | inhibition (Sus scrofa) | Ratio IC50 (BT-549 [14]) | Ratio IC50 (DU-145 [21]) | IC50 (BT-549 [22]) | IC50 (PC-3 [23]) | IC50 (HGC-27) | further results
COc1cc(/C=C/C(=O)/C=C/c2c[nH]c3ccccc23)cc(OC)c1OC | 3.31 µM | 3.9 | 8.01 µM | 8.92 µM | 9.79 µM | 8.94% | 6.42 µM | 3.46% | Active | Active | 11.4 µM | 58.47% | 1.4 | Active | 57.3% | 2.8 | 3.2 | 8.72 µM | 3.15 µM | 8.65 µM | Activity (PC-3 [3]): 31.42%; Activity (PC-3 [12]): 29.87%; Activity (PC-3 [13]): Active; Activity (PC-3 [15]): 10.04%; Activity (PC-3 [16]): Active; Activity (PC-3 [17]): 4.74%; Activity (PC-3 [18]): 6.2%; Activity (PC-3 [19]): Active; Ratio (PC-3 [20]): 0.132; Activity (PC-3 [24]): 58.52%; Activity (PC-3 [25]): 27.04%; Activity (PC-3 [26]): Active; Activity (PC-3 [27]): Active; IC50 [28]: 8.81 µM; Activity (PC-3 [29]): 51.68%; Activity (PC-3 [30]): 5.99%; Activity (PC-3 [31]): Active
COc1ccc(/C=C/C(=O)/C=C/c2c[nH]c3ccccc23)cc1OC | 6.44 µM | 2.2 | 30.2 µM | 13.3 µM | 21.9 µM | – | – | – | – | – | 15.7 µM | – | 1 | – | 39.7% | 5.3 | 2.1 | 4.69 µM | 5.52 µM | 7.45 µM | –
COc1ccc(OC)c(/C=C/C(=O)/C=C/c2c[nH]c3ccccc23)c1 | 6.59 µM | 1.9 | 19 µM | 7.71 µM | 16.1 µM | 2.43% | 18.6 µM | 1.31% | Active | Active | 6.02 µM | 38.65% | 2.6 | Active | 51.7% | 2.9 | 3.7 | 8.34 µM | 6.34 µM | 5.21 µM | Activity (PC-3 [12]): 55.93%; Activity (PC-3 [13]): Active; Activity (PC-3 [16]): Active; Activity (PC-3 [17]): 0.6%; Activity (PC-3 [18]): 1.36%; Activity (PC-3 [19]): Active; Ratio (PC-3 [20]): 0.135; Activity (PC-3 [24]): 41.11%; Activity (PC-3 [25]): 57.54%; Activity (PC-3 [26]): Active; Activity (PC-3 [27]): Active; IC50 [28]: 10.2 µM; Activity (PC-3 [31]): Active
